ChEMBL document CHEMBL5506013, “Mitochondria-Selective Dicationic Small-Molecule Ligand Targeting G-Quadruplex Structures for Human Colorectal Cancer Therapy” (J Med Chem, 2024)
Activity calls are given as the source filed them. The rule behind the calls is not given here.

How the values were obtained:
[1] = Drug localization in human HCT-116 cells by measuring red foci at 4 uM incubated for 1 hr in presence of MitoPDS by hoechst33342 staining based analysis; type: ADME, cell-based; conditions: hct-116, 1 h
Summary of the method: (§1)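 Pretreatment of live HCT116 cells: FCCP 1 uM for 20 min, cyclosporin A 1 uM for 24 h, DMOG 100 uM for 24 h, or MitoPDS at several concentrations for 3 h (applied after dye loading). Cells loaded with ligand 4 uM (excitation 488 nm) for 1 h and Hoechst33342 1 uM for 30 min. Red foci counted by confocal imaging in 100 cells. Mean ± SEM, t test.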

[2] = Drug localization in human HCT-116 cells by measuring red foci at 4 uM incubated for 1 hr in presence of cyclosporin A by hoechst33342 staining based analysis; type: ADME, cell-based; conditions: hct-116, 1 h; summary of the method: as §1
HCT-116 [3] = experiment: Downregulation of mitochondrial respiratory chain complex III level in human HCT-116 cells at upto 4 uM measured after 48 hrs by Western blot analysis; type: functional, cell-based
HCT-116 [4] = experiment: Downregulation of ND4 mRNA level in human HCT-116 cells at 0 to 4 uM measured after 48 hrs by qRT-PCR analysis; type: functional, cell-based; conditions: dose 0-4 µM
[5] = Drug localization in human HCT-116 cells transfected with Cy5-mito 78 G4 DNA at 4 uM incubated for 1 hr by hoechst33342 staining based analysis; type: ADME, cell-based; conditions: hct-116, 1 h
Summary of the method: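 HCT116 cells transfected with Cy5-coupled mtDNA for 24 h, then given ligand 4 uM for 1 h and Hoechst33342 1 uM for 30 min. Single-plane confocal imaging of living cells, ligand excited at 488 nm, Cy5 at 635 nm. Colocalization expressed as r.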

[6] = Toxicity in BALB/c nude mouse assessed as effect on lung at 5 mg/kg, iv measured after 16 hrs post injection by H and E staining based analysis; type: organism-based; conditions: in vivo
HCT-116 [7] = experiment: Antitumor activity against human HCT-116 cells assessed as increase in beta-galactosidase activity at upto 4 uM measured after 72 hrs relative to control; type: functional; conditions: up to 4 µM
Summary of the method: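 HCT116 cells were treated for 72 h across 0–4 uM. β-Galactosidase activity was then measured against untreated control. Data are given as mean ± SEM, with significance by t test.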

DNA [8] = experiment: Binding affinity to HP19 DNA (non-G4 DNA) (unknown origin) assessed as change in melting temperature at 5 uM by circular dichroism spectroscopic analysis; type: nucleic-acid assay
Quadruplex DNA [9] = experiment: Binding affinity to mito 29 G4 DNA (unknown origin) assessed as increase in fluorescence intensity by fluorescence spectrophotometric analysis; type: nucleic-acid assay
Summary of the method: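 Oligonucleotides were pre-annealed at 95 °C for 10 min, then cooled slowly. Ligand (5 uM) was mixed with 20 uM DNA in buffer. Emission was collected over 550–800 nm, and enhancement was taken at 650 nm as F/F0.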

[10] = Drug localization in human HCT-116 cells by measuring red foci at 4 uM incubated for 1 hr in presence of RNA by hoechst33342 staining based analysis; type: ADME, cell-based; conditions: hct-116, 1 h
Summary of the method: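 Live HCT116 cells loaded with ligand 4 uM for 1 h and Hoechst33342 1 uM for 30 min, then fixed. Fixed cells digested with 200 units DNase I or RNase A for 3 h. Red foci imaged by confocal microscopy in 100 cells. Mean ± SEM, t test.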

HCT-116 [11] = experiment: Downregulation of ATP6 mRNA level in human HCT-116 cells at 0 to 4 uM measured after 48 hrs by qRT-PCR analysis; type: functional, cell-based; conditions: dose 0-4 µM
HCT-116 [12] = experiment: Downregulation of COX2 protein level in human HCT-116 cells at upto 4 uM incubated for 48 hrs by Western blot analysis; type: functional, cell-based
Quadruplex DNA [13] = experiment: Binding affinity to Mito 78 G4 DNA (unknown origin) assessed as increase in CD signal at 5 uM at 290 nMby circular dichroism spectroscopic analysis; type: nucleic-acid assay
HCT-116 [14] = experiment: Downregulation of ND4L mRNA level in human HCT-116 cells at 0 to 4 uM measured after 48 hrs by qRT-PCR analysis; type: functional, cell-based; conditions: dose 0-4 µM
[15] = Drug localization in human HCT-116 cells by measuring red foci at 4 uM incubated for 1 hr in presence of DMOG by hoechst33342 staining based analysis; type: ADME, cell-based; conditions: hct-116, 1 h; summary of the method: as §1
Quadruplex DNA [16] = experiment: Binding affinity to mito 81 G4 DNA (unknown origin) assessed as dissociation constant measured upto 150 secs by isothermal titration calorimetry assay; type: nucleic-acid assay
[17] = Toxicity in BALB/c nude mouse assessed as effect on heart at 5 mg/kg, iv measured after 16 hrs post injection by H and E staining based analysis; type: organism-based; conditions: in vivo
HeLa = experiment: Antiproliferative activity against human HeLa cells measured after 48 hrs by MTT assay; type: functional, cell-based
Summary of the method: (§2)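 Cells exposed to the ligands for 48 h. Viability was read by MTT, and the IC50 was derived from the response.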

HCT-116 [18] = experiment: Downregulation of lamin B1 level in human HCT-116 cells measured after 72 hrs by immunofluorescence analysis; type: functional, cell-based; conditions: dose <= 4.0 µM
Summary of the method: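 HCT116 cells treated with ligand at 0-4 uM for 72 h. Lamin B1 and Ki67 imaged by immunofluorescence (excitation 635 nm), or lamin B1 probed on Western blot with β-actin as loading control.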

[19] = Drug localization in mitochondria of living human HCT-116 cells assessed as colocalization at 4 uM incubated for 1 hr by Mito-tracker deep red staining based analysis; type: ADME; conditions: hct-116, 1 h
HCT-116 [20] = experiment: Upregulation of p16 level in human HCT-116 cells at upto 4 uM measured after 72 hrs by Western blot analysis; type: functional, cell-based
Summary of the method: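 HCT116 cells treated with ligand at 0-4 uM for 72 h. Lysates immunoblotted for Lamin B1, p53, p21, p16, gamma-H2A.x, caspase-3 and cleaved caspase-3, with beta-actin as loading control.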

[21] = Toxicity in BALB/c nude mouse assessed as effect on liver at 5 mg/kg, iv measured after 16 hrs post injection by H and E staining based analysis; type: organism-based; conditions: in vivo
DNA [22] = experiment: Binding affinity to SS19 DNA (non-G4 DNA) (unknown origin) assessed as change in melting temperature at 5 uM by circular dichroism spectroscopic analysis; type: nucleic-acid assay
[23] = Drug localization in human HCT-116 cells transfected with Cy5-SS19 non G4 DNA at 4 uM incubated for 1 hr by hoechst33342 staining based analysis; type: ADME, cell-based; conditions: hct-116, 1 h
Summary of the method: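 HCT116 cells transfected with Cy5-labelled DNA (excitation 635 nm) for 24 h. Ligand 4 uM added for 1 h, then Hoechst33342 1 uM for 30 min. Colocalization of ligand with Cy5 quantified by Pearson r from confocal images.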

[24] = Antiproliferative activity against human HFF-1 cells measured after 48 hrs by MTT assay; type: toxicity, cell-based; conditions: HFF-1 cells; summary of the method: as §2
HCT-116 [25] = experiment: Downregulation of ND6 protein level in human HCT-116 cells at upto 4 uM incubated for 48 hrs by Western blot analysis; type: functional, cell-based
HCT-116 [26] = experiment: Induction of cell senescence in human HCT-116 cells assessed by increase SA-beta-Gal positive cells at upto 4 uM measured after 72 hrs by SA-bet-gal assay
Quadruplex DNA [27] = experiment: Binding affinity to mito 78 G4 DNA (unknown origin) assessed as dissociation constant measured upto 150 secs by isothermal titration calorimetry assay; type: nucleic-acid assay

In the case of `C(=C\c1ccc2ccccc2[n+]1CCCCCCCC[n+]1c(/C=C/c2ccc(N3CCCCC3)cc2)ccc2ccccc21)/c1ccc(N2CCCCC2)cc1.[I-].[I-]`, the Drug uptake [1] is reported as “Not Active”, the Drug uptake [2] is reported as “Active” and the Activity (HCT-116 [3]) is reported as “Active”. The Activity (HCT-116 [4]) was “Active”, the Drug uptake [5] was “Active” and the Activity [6] was “Non-Toxic”. For the same compound, the Activity (HCT-116 [7]) was 17.63%, the ΔTm (DNA [8]) was 0.5 °C and the Activity (Quadruplex DNA [9]) was “Active”. For the same compound, the Drug uptake [10] was “Active”, the Activity (HCT-116 [11]) was “Active” and the Activity (HCT-116 [12]) was “Active”. For the same compound, the Activity (Quadruplex DNA [13]) was “Active”, the Activity (HCT-116 [14]) was “Active” and the Drug uptake [15] was “Not Active”. The Kd (Quadruplex DNA [16]) was 0.06 µM, the Activity [17] was “Non-Toxic” and the IC50 (HeLa) was 23.5 µM. The Activity (HCT-116 [18]) was “Dose-Dependent Effect”, the Drug uptake [19] was “Active” and the Activity (HCT-116 [20]) was “Active”. For the same compound, the Activity [21] was “Non-Toxic”, the ΔTm (DNA [22]) was 0.5 °C and the Drug uptake [23] was “Not Active”. For the same compound, the IC50 at 48 h [24] was 32.7 µM, the Activity (HCT-116 [25]) was “Active” and the Activity (HCT-116 [26]) was “Active”. For the same compound, the Kd (Quadruplex DNA [27]) was 0.06 µM.
